Assay outcomes: PubChem BioAssay, SRMLSC
Yeast lifespan up – extends the lifespan of yeast | AID 775 | S. cerevisiae growth with nicotinamide, OD615; deaD strain in restrictive glucose medium | inhibition of the nicotinamide effect, % at 10 µM | hit rate 0.68% among 130,000;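 active = inhibition above a set limit, placed 3 SD over the median of all compounds, cut at about 26% in these data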
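Test system: DeaD-strain S. cerevisiae / Buffer or medium: restrictive glucose medium / Also added: nicotinamide 1.5 mM / Doses: one concentration, 10 µM, DMSO 0.25% / Schedule: 48 h at 30 °C / Signal: OD615 measurement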
Yeast growth inh – reduces growth of yeast BB579 in restrictive medium | inhibition, % at 10 µM | S. cerevisiae BB579 growth, OD615, 48 h | hit rate 0.51% among 140,000 | AID 804;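 active = inhibition above a set limit, 3 SD over the mean compound inhibition, cut at about 44% in these data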
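Material: Saccharomyces cerevisiae DeaD strain BB579, replicative lifespan model yeast; buffer or medium: CSMM-D restrictive synthetic medium containing dextrose (glucose); compound: 10 µM single dose, DMSO 0.25%; timing: 48 h compound exposure at 30 °C after 4 h preincubation; signal: turbidity as optical density at 615 nm; benchmarks: positive control amphotericin B 10 µg/mL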
RAM network inh – inhibitors of the yeast RAM network. S. cerevisiae dse1pr::URA3 reporter, 5-FOA growth OD615, 2 d; analog-sensitive cbk1-as2 kinase mutant strain. inhibition, % at 50 µM. hit rate 1.8% among 190,000;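 active = inhibition above a set limit, 3 SD over mean compound inhibition, cut at about 8.4% in these data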;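 also: inhibition rescues growth on 5-FOA so higher OD means more RAM inhibition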
WT yeast gro inh – growth inhibition of WT yeast, mitochondrial fusion screen | hit rate 2.1% among 190,000 | mitochondrial fusion phenotypic screen, WT strain | inhibition, % at 10 µM; in the data active = inhibition above about 58%; tested in S. cerevisiae
Large screens that a line does not name were inactive. An excerpt weighted towards active compounds, which were near 4.3% of everything screened.

CCC(CO)NCC(O)COCc1ccc2c(c1)OCO2 (centres undefined)	none (no result: Yeast lifespan up, Yeast growth inh)
N#C/C(=C\c1ccccc1)c1nc2ncccc2[nH]1	none
CCOC(=O)c1c(C)[nH]c(C2=NNC(=Nc3cccc(Cl)c3)SC2)c1C	WT yeast gro inh 63
COc1ccc(C2=NN(C(C#N)c3ccc(OC)c(OC)c3)C(c3ccccc3)C2)cc1 (centres undefined)	RAM network inh 8.5
C=CCNC(=O)COC(=O)c1ccc(Sc2nncn2C)c([N+](=O)[O-])c1	none (no result: Yeast lifespan up, Yeast growth inh)
O=C(Cc1ccc(S(=O)(=O)N2CCOCC2)s1)Nc1ccc2c(c1)CCC2	RAM network inh 9.4
O=C1C=C(NC(=O)Nc2ccc(Cl)c(Cl)c2)CCC1	WT yeast gro inh 80 (no result: Yeast lifespan up, Yeast growth inh)
Cc1cc(Cl)cc(C)c1OCCCCn1ccnc1	WT yeast gro inh 76.0
N#Cc1c(C(F)(F)F)cc(=O)[nH]c1SCC(=O)O	none (no result: Yeast lifespan up, Yeast growth inh)
CSC1=C(C#N)C(c2ccccc2Cl)C2=C(N1)c1ccccc1C2=O (centres undefined)	Yeast lifespan up 28
Cc1ccc(S(=O)(=O)N2CCC(C(=O)NCCc3ccccn3)CC2)cc1	none (no result: Yeast lifespan up, Yeast growth inh)
O=C1/C(=C/c2cccnc2)CCC/C1=C\c1cccnc1	Yeast lifespan up 74
CCCCOc1ccc(-c2cn3ccccc3n2)cc1[N+](=O)[O-]	none
O=C(COC(=O)c1cc[n+]([O-])cc1)Nc1cccc(Cl)c1Cl	none (no result: Yeast lifespan up, Yeast growth inh)
CCCCN(C)CCCNC(=O)CS(=O)Cc1nc(-c2ccc(OC)c(OC)c2)oc1C (centres undefined)	none
CN(C)S(=O)(=O)c1cccc(C(=O)NCc2cccs2)c1	none
O=C(c1cnn(-c2ccccc2)c1)c1ccc2ccccc2c1O	RAM network inh 10.4
Cc1cc(C)cc(NC(=S)N(Cc2ccc(Br)cc2)Cc2ccc(C(=O)O)cc2)c1	WT yeast gro inh 79 (no result: Yeast lifespan up, Yeast growth inh)
CC(=O)NC(Cc1c[nH]c2ccccc12)C(=O)OCC(=O)N1CCCCCC1 (centres undefined)	none (no result: Yeast lifespan up, Yeast growth inh)
COCCNc1nnc(SCC(=O)c2ccc3c(c2)OCO3)s1	none
CSc1cccc(NC(=S)N(Cc2ccccc2)Cc2cccnc2)c1	none (no result: Yeast lifespan up, Yeast growth inh)
O=S(=O)(NCC(Nc1ccc(Cl)cc1)c1ccccc1)c1ccc(Cl)cc1 (centres undefined)	RAM network inh 9.0, WT yeast gro inh 74
Nc1ccc(C(=O)N/N=C\C=C\c2ccc([N+](=O)[O-])cc2)cc1	none (no result: Yeast lifespan up, Yeast growth inh)
Nc1ccccc1Nc1cc(-c2ccccc2)nn1-c1cccc(Cl)c1	WT yeast gro inh 68
CC(C)C(=O)NC(c1ccccc1)c1cc([N+](=O)[O-])c2cccnc2c1O (centres undefined)	Yeast growth inh 74
c1ccc(C2=NNC(=NCc3ccc4c(c3)OCO4)SC2)cc1	RAM network inh 9.0
COc1ccccc1N1CCN(c2ncnc3c2oc2ccccc23)CC1	WT yeast gro inh 60.6
COc1ccc(OC)c(C(=O)COC(=O)c2c(OC)cccc2OC)c1	none
Cc1cc(OCCCCn2ccnc2)cc(C)c1Cl	WT yeast gro inh 76.2 (no result: Yeast lifespan up, Yeast growth inh)
CNS(=O)(=O)c1cccc(C(=O)OCC(=O)Nc2ccc(-c3nc4ccc(C)cc4s3)cc2)c1	RAM network inh 11.3 (no result: Yeast lifespan up, Yeast growth inh)
CN(C)CCCN(C(=O)CCOc1ccccc1)c1nc2c(F)cccc2s1	none (no result: Yeast lifespan up, Yeast growth inh)
O=C(CC12CC3CC(CC(C3)C1)C2)NC(=S)NCc1ccccc1	RAM network inh 9.4
Cc1ccccc1OCCNc1cc(N2CCNCC2)ccc1[N+](=O)[O-]	none (no result: Yeast lifespan up, Yeast growth inh)
CCN(CC)S(=O)(=O)c1cccc(NC(=O)C2SC(=Nc3ccc(C)cc3C)C(C(=O)NC(C)COC)=C2N)c1 (centres undefined)	none
COc1cc(-c2nc3c(c(C)nn3-c3ccccc3)c3cc(OC)c(OC)cc23)ccc1O	RAM network inh 8.9
Cc1ccc(C(=O)NC2CCS(=O)(=O)C2)cc1S(=O)(=O)N1CCCCCC1 (centres undefined)	none (no result: Yeast lifespan up, Yeast growth inh)
COc1cccc2cc(-c3nnc(SCC(=O)NCc4ccccc4)n3C)oc12	RAM network inh 9.1
Cc1nc(NCc2ccco2)c2c(C)c(C)sc2n1	none
COc1ccc(C(=O)N2CCN(c3nc4cc(C)ccc4cc3C#N)CC2)c(OC)c1	none
CCCCc1c(C)nn(-c2nnc3c4ccccc4n(CC)c3n2)c1C	WT yeast gro inh 68.0
CCOC(=O)c1sc(NC(=O)CSc2nccc(C)n2)c(C#N)c1C	none
Cc1nc2ccccn2c1C(=O)NN=C1C2CC3CC(C2)CC1C3	Yeast lifespan up 38
O=C(NCCCl)Nc1cccc(Br)c1	none (no result: Yeast lifespan up, Yeast growth inh)
O=C(NCc1ccccc1)NCC12CC3CC(CC(C3)C1)C2	none (no result: Yeast lifespan up, Yeast growth inh)
CC(C)c1ccc(O)c(NC(=S)NC(=O)CCc2ccccc2)c1	none (no result: Yeast lifespan up, Yeast growth inh)
CCCCN(C(=O)c1ccc(Cl)c([N+](=O)[O-])c1)c1c(N)n(CCC)c(=O)[nH]c1=O	none (no result: Yeast lifespan up, Yeast growth inh)
CC(C)n1c(CSCc2ccc(Cl)cc2Cl)n[nH]c1=S	WT yeast gro inh 65 (no result: Yeast lifespan up, Yeast growth inh)
CN(C)C(=O)C(NC(=O)c1ccccc1)=C(Cl)Cl	none (no result: Yeast lifespan up, Yeast growth inh)
CCn1c(SCC(=O)N/N=C(\C)c2ccco2)nnc1-c1ccccc1	none (no result: Yeast lifespan up, Yeast growth inh)
O=C(O)c1ccccc1-c1ccccc1C(=O)NCCCO	none
CCC1C(=O)N=C(SCC(=O)Nc2nc3ccccc3s2)NC1=O (centres undefined)	none (no result: Yeast lifespan up, Yeast growth inh)
CC1CCCC(NC(=O)CNC(=S)N(Cc2ccccc2)Cc2cccs2)C1C (centres undefined)	WT yeast gro inh 65 (no result: Yeast lifespan up, Yeast growth inh)
O=C1CC(c2ccccc2)CC(O)=C1C=Nc1ccccc1 (centres undefined)	none (no result: Yeast lifespan up, Yeast growth inh)
NC(=O)NC(=O)COC(=O)CC12CC3CC(CC(C3)C1)C2	none (no result: Yeast lifespan up, Yeast growth inh)
Cc1ccc(C2(C)CC(C)(C)N(C(=O)CSc3nnc(C)s3)c3ccccc32)cc1 (centres undefined)	WT yeast gro inh 59
COc1cccc(-c2nc(-c3ccc4c(c3)-c3ccccc3S4(=O)=O)c(-c3ccccc3)[nH]2)c1OC	RAM network inh 9.2 (no result: Yeast lifespan up)
O=[N+]([O-])c1ccc(Nc2c3ccccc3nc3ccccc23)cc1	WT yeast gro inh 77 (no result: Yeast lifespan up, Yeast growth inh)
O=C(CCN1CCCCCC1)Nc1ccc(F)cc1	Yeast lifespan up 64.3
CCOc1cccc(CNCCO)c1OCc1ccc(Cl)cc1Cl	none
COc1ccc(C(=O)C2CCCN(C(=O)c3cccs3)C2)cc1F (centres undefined)	none (no result: Yeast lifespan up, Yeast growth inh)
C=CCOC(=O)/C(=C\c1cccc2ccccc12)NC(=O)c1ccccc1	none
CCC(C)c1ccc(OCC(=O)Nc2ccc3[nH]c(=O)[nH]c3c2)cc1 (centres undefined)	none
COc1cc(OC)cc(-c2nnc(SCC(=O)Nc3cccc(C(=O)O)c3)s2)c1	none (no result: Yeast lifespan up, Yeast growth inh)
O=C(COC(=O)Cc1cccc(C(F)(F)F)c1)Nc1ccc2c(c1)OCCO2	none
CCOC(=O)Cc1ccc2sc(-c3ccccc3)nc2c1	WT yeast gro inh 64
CCOCCCNC(=O)c1cc(Sc2ccc(C)cc2)nc2ccccc12	RAM network inh 11
c1ccc(CN=C2NN=C(c3ccccc3)CS2)cc1	none (no result: Yeast lifespan up, Yeast growth inh)
O=C(Oc1coc(CSc2ncccn2)cc1=O)c1ccc(Br)o1	Yeast lifespan up 38.1
